Reference: ChEMBL document CHEMBL1255473, “Homozygous triplicate mutations in three 16S rRNA genes responsible for high-level aminoglycoside resistance in Nocardia farcinica clinical isolates from a Canada-wide bovine mastitis epizootic” (2010)
Converted amounts (≈) assume the structure as drawn. The source made the active and inactive calls. The calls are words filed in the database; no cut-off is given here.

Columns and labels:
[1] = tested on: Nocardia farcinica; assay: Antimicrobial activity against amikacin-resistant Nocardia farcinica IFM 10580 after 3 days by broth microdilution method; format: functional
How it was run: (§1)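 Broth microdilution in BHI medium with a range of aminoglycosides. Cells were incubated at 37°C, OD600 was measured, and the MIC was read on day 3 of incubation.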

[2] = tested on: Nocardia farcinica; assay: Antimicrobial activity against amikacin-susceptible Nocardia farcinica IFM 10152 harboring 16s rRNA A1408G mutant after 3 days by broth microdilution method; format: functional; how it was run: as §1
[3] = tested on: Nocardia farcinica; assay: Antimicrobial activity against amikacin-susceptible Nocardia farcinica IFM 10152 after 3 days by broth microdilution method; format: functional
How it was run: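 Broth microdilution in BHI medium, final inoculum 10^4 CFU/ml. Host strain carried empty pNV19 vector. Cells incubated with serial aminoglycoside concentrations at 37°C for 3 days. MIC read from OD600.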

[4] = tested on: Nocardia farcinica; assay: Antimicrobial activity against amikacin-susceptible Nocardia farcinica IFM 10152 harboring 16s rRNA A1408G mutant after 5 days by broth microdilution method; format: functional
How it was run: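 Broth microdilution in BHI medium across several aminoglycosides. Cells were held at 37°C and MIC was determined from OD600 on day 5 of incubation.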

[5] = tested on: Nocardia farcinica; assay: Antimicrobial activity against amikacin-susceptible Nocardia farcinica IFM 10152-M3 expressing rrnA A1408G, rrnB A1408G and rrnC A1408G mutant genes after 3 days by broth microdilution method; format: functional; settings: IFM 10152-M3, 72 h; how it was run: as §1
[6] = tested on: Nocardia farcinica; assay: Antimicrobial activity against amikacin-susceptible Nocardia farcinica isolate IFM 10152-M2 assessed as cell growth at 1024 ug/ml after 24 hrs; format: functional, organism-based
[7] = tested on: Nocardia farcinica; assay: Antimicrobial activity against amikacin-susceptible Nocardia farcinica IFM 10152-M2 expressing wild type rrnB gene and plasmid encoded rrnA A1408G and rrnC A1408G mutant genes after 3 days by broth microdilution method; format: functional; settings: IFM 10152-M2, 72 h; how it was run: as §1
[8] = tested on: Nocardia farcinica; assay: Antimicrobial activity against amikacin-susceptible Nocardia farcinica isolate IFM 10152-M2 assessed as cell growth at 1024 ug/ml after 24 hrs
[9] = tested on: Nocardia farcinica; assay: Antimicrobial activity against amikacin-susceptible Nocardia farcinica IFM 10152-M2 expressing rrnA A1408G and rrnC A1408G mutant genes after 3 days by broth microdilution method; format: functional; settings: IFM 10152-M2, 72 h; how it was run: as §1
[10] = tested on: Nocardia farcinica; assay: Antimicrobial activity against amikacin-susceptible Nocardia farcinica isolate IFM 10152-M3 assessed as cell growth at 1024 ug/ml at <12 hrs; format: functional, organism-based
[11] = tested on: Nocardia farcinica; assay: Antimicrobial activity against amikacin-resistant Nocardia farcinica IFM 10580 assessed as cell growth at 1024 ug/ml at <12 hrs; format: functional, organism-based
How it was run: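 Cells were cultured in the presence of 1,024 μg/ml amikacin and growth was followed over time.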

For CN[C@H]1C[C@@H](N)[C@H](O)[C@@H](O[C@@H]2O[C@H](CO)[C@H](O)[C@H]3O[C@@]4(O[C@H]23)O[C@H]([C@H](N)CO)[C@H](O)[C@H](O)[C@H]4O)[C@@H]1O, the MIC ([1]; IFM 10580, 72 h) was 32 µg/mL (≈ 60.7 µM), the MIC ([2]; IFM 10152, 72 h) was 32 µg/mL (≈ 60.7 µM) and the MIC ([3]; IFM 10152, 72 h) was 32 µg/mL (≈ 60.7 µM). It also gave an MIC ([4]; IFM 10152, 120 h) of 32 µg/mL (≈ 60.7 µM).

With NCC[C@H](O)C(=O)N[C@@H]1C[C@H](N)[C@@H](O[C@H]2O[C@H](CN)[C@@H](O)[C@H](O)[C@H]2O)[C@H](O)[C@H]1O[C@H]1O[C@H](CO)[C@@H](O)[C@H](N)[C@H]1O [AMIKACIN] the MIC [5] was > 1020 µg/mL, the MIC ([1]; IFM 10580, 72 h) was > 1020 µg/mL and the Activity [6] was “inactive”. The MIC [7] was > 1020 µg/mL, the Activity [8] was “inactive” and the MIC [9] was < 1 µg/mL. For the same molecule, the Activity [10] was “inactive”, the Activity [11] was “inactive” and the MIC ([2]; IFM 10152, 72 h) was 64 µg/mL (≈ 109 µM). The MIC ([3]; IFM 10152, 72 h) was < 1 µg/mL and the MIC ([4]; IFM 10152, 120 h) was > 1020 µg/mL.

For CN[C@@H]1[C@@H](O[C@H]2O[C@H](CO)[C@@H](N)[C@H](O)[C@H]2O)OC2C[C@@H](N)[C@@H](O[C@H]3[C@H](O)[C@@H](O)[C@H](N)C[C@@H]3N)OC2[C@@H]1O (some centres undefined) [APRAMYCIN], the MIC ([1]; IFM 10580, 72 h) was > 1020 µg/mL, the MIC ([2]; IFM 10152, 72 h) was 64 µg/mL (≈ 119 µM) and the MIC ([3]; IFM 10152, 72 h) was 32 µg/mL (≈ 59.3 µM). The MIC ([4]; IFM 10152, 120 h) was 256 µg/mL (≈ 474 µM).

NCC[C@H](O)C(=O)N[C@@H]1C[C@H](N)[C@@H](O[C@H]2O[C@H](CN)CC[C@H]2N)[C@H](O)[C@H]1O[C@H]1O[C@H](CO)[C@@H](O)[C@H](N)[C@H]1O [ARBEKACIN] was tested, and the MIC ([1]; IFM 10580, 72 h) was > 1020 µg/mL, the MIC ([2]; IFM 10152, 72 h) was 2 µg/mL (≈ 3.62 µM) and the MIC ([3]; IFM 10152, 72 h) was < 1 µg/mL. The MIC ([4]; IFM 10152, 120 h) was > 1020 µg/mL.

In the case of NC[C@@H]1O[C@H](O[C@H]2[C@@H](O)[C@H](O[C@@H]3[C@@H](O)[C@H](N)C[C@H](N)[C@H]3O[C@H]3O[C@H](CN)[C@@H](O)[C@H](O)[C@H]3N)O[C@@H]2CO)[C@H](N)[C@@H](O)[C@@H]1O [FRAMYCETIN], the MIC ([1]; IFM 10580, 72 h) is reported as > 1020 µg/mL, the MIC ([2]; IFM 10152, 72 h) is reported as > 1020 µg/mL and the MIC ([3]; IFM 10152, 72 h) is reported as 16 µg/mL (≈ 26 µM). The MIC ([4]; IFM 10152, 120 h) was > 1020 µg/mL.

For CN[C@@H]1[C@@H](O)[C@@H](O[C@@H]2[C@@H](O)[C@H](O[C@H]3O[C@H](CN)[C@@H](O)[C@H](O)[C@H]3O)[C@@H](N)C[C@H]2NC(=O)[C@@H](O)CN)OC[C@]1(C)O [ISEPAMICIN], the MIC ([1]; IFM 10580, 72 h) was > 1020 µg/mL, the MIC ([2]; IFM 10152, 72 h) was 16 µg/mL (≈ 28.1 µM) and the MIC ([3]; IFM 10152, 72 h) was < 1 µg/mL. For the same molecule, the MIC ([4]; IFM 10152, 120 h) was 128 µg/mL (≈ 225 µM).

For NC[C@H]1O[C@H](O[C@H]2[C@H](O)[C@@H](O[C@H]3O[C@H](CO)[C@@H](O)[C@H](N)[C@H]3O)[C@H](N)C[C@@H]2N)[C@H](O)[C@@H](O)[C@@H]1O [KANAMYCIN], the MIC ([1]; IFM 10580, 72 h) was > 1020 µg/mL, the MIC ([2]; IFM 10152, 72 h) was > 1020 µg/mL and the MIC ([3]; IFM 10152, 72 h) was 256 µg/mL (≈ 528 µM). The MIC ([4]; IFM 10152, 120 h) was > 1020 µg/mL.

For CCN[C@@H]1C[C@H](N)[C@@H](O[C@H]2OC(CN)=CC[C@H]2N)[C@H](O)[C@H]1O[C@H]1OC[C@](C)(O)[C@H](NC)[C@H]1O [NETILMICIN], the MIC ([1]; IFM 10580, 72 h) was > 1020 µg/mL, the MIC ([2]; IFM 10152, 72 h) was 4 µg/mL (≈ 8.41 µM) and the MIC ([3]; IFM 10152, 72 h) was < 1 µg/mL. It also gave an MIC ([4]; IFM 10152, 120 h) of 32 µg/mL (≈ 67.3 µM).

NC[C@@H]1O[C@H](O[C@H]2[C@@H](O)[C@H](O[C@@H]3[C@@H](O)[C@H](N)C[C@H](N)[C@H]3O[C@H]3O[C@H](CO)[C@@H](O)[C@H](O)[C@H]3N)O[C@@H]2CO)[C@H](N)[C@@H](O)[C@@H]1O [PAROMOMYCIN] was tested, and the MIC ([1]; IFM 10580, 72 h) was > 1020 µg/mL, the MIC ([2]; IFM 10152, 72 h) was > 1020 µg/mL and the MIC ([3]; IFM 10152, 72 h) was 8 µg/mL (≈ 13 µM). The MIC ([4]; IFM 10152, 120 h) was > 1020 µg/mL.

With NC[C@H]1O[C@H](O[C@H]2[C@H](O[C@@H]3O[C@H](CO)[C@@H](O)[C@H]3O)[C@@H](O)[C@H](N)C[C@@H]2N)[C@H](N)[C@@H](O)[C@@H]1O [RIBOSTAMYCIN] the MIC ([1]; IFM 10580, 72 h) was > 1020 µg/mL, the MIC ([2]; IFM 10152, 72 h) was > 1020 µg/mL and the MIC ([3]; IFM 10152, 72 h) was 256 µg/mL (≈ 563 µM). The MIC ([4]; IFM 10152, 120 h) was > 1020 µg/mL.

Molecule CN[C@@H]1[C@H](O[C@H]2[C@H](O[C@H]3[C@H](O)[C@@H](O)[C@H](N=C(N)N)[C@@H](O)[C@@H]3N=C(N)N)O[C@@H](C)[C@]2(O)C=O)O[C@@H](CO)[C@H](O)[C@H]1O [STREPTOMYCIN] has an MIC ([1]; IFM 10580, 72 h) of 128 µg/mL (≈ 220 µM), an MIC ([2]; IFM 10152, 72 h) of 64 µg/mL (≈ 110 µM) and an MIC ([3]; IFM 10152, 72 h) of 64 µg/mL (≈ 110 µM). For the same molecule, the MIC ([4]; IFM 10152, 120 h) was 128 µg/mL (≈ 220 µM).

For NC[C@H]1O[C@H](O[C@H]2[C@H](O)[C@@H](O[C@H]3O[C@H](CO)[C@@H](O)[C@H](N)[C@H]3O)[C@H](N)C[C@@H]2N)[C@H](N)C[C@@H]1O [TOBRAMYCIN], the MIC ([1]; IFM 10580, 72 h) was > 1020 µg/mL, the MIC ([2]; IFM 10152, 72 h) was 64 µg/mL (≈ 137 µM) and the MIC ([3]; IFM 10152, 72 h) was 32 µg/mL (≈ 68.4 µM). The MIC ([4]; IFM 10152, 120 h) was > 1020 µg/mL.

For GENTAMICIN, the MIC [1] was > 1020 µg/mL, the MIC [2] was 256 µg/mL and the MIC [3] was 64 µg/mL. For the same molecule, the MIC [4] was > 1020 µg/mL.
